Columns and labels:
[1] = tested on: MITF-dependent target genes; settings: cited from earlier work
[2] = tested on: melanoma cell lines; settings: cited from earlier work
[3] = target: T1, MITF(217-296) (Homo sapiens, UniProt O75030); test: Protein-observed NMR titration; type: binding
T1 sequence (O75030 217-296 isoform O75030-9): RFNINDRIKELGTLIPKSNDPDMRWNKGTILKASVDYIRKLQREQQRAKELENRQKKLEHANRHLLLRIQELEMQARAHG

[4] = target: T1, MITF(217-296); test: 19F NMR reporter assay; type: binding
[5] = target: T2, MITF(180-296) (Homo sapiens, UniProt O75030); test: Surface plasmon resonance; type: binding; settings: 25 °C
T2 sequence (O75030 287-403): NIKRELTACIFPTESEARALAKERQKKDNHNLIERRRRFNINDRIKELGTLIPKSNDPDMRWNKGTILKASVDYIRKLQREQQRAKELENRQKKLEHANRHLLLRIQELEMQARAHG
Method in brief: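 MITF(180-296), biotinylated via C-terminal Avi-tag, was captured on a streptavidin chip at 6 µg mL-1 to ~3000 RU. Run at 25 °C in 25 mM Tris-HCl pH 7.5, 150 mM NaCl, 0.05% Tween 20, 3 mM EDTA, 0.5 mM TCEP, 10 mM L-arginine, 3% DMSO. Test compound was injected as a 2- or 3-fold series at 60 µL min-1 (60 s association, 150 s dissociation). Double-referenced data were fitted globally to a 1:1 model for kon, koff and KD.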

[6] = target: T3, MITF(180-296) (Homo sapiens, UniProt O75030); test: Isothermal titration calorimetry; type: binding; settings: 25 °C, n = 2, mean ± SD
T3 sequence (O75030 300-403 limits assumed): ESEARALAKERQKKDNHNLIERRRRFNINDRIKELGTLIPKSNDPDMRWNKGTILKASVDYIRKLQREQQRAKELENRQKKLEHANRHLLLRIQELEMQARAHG
Method in brief: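 Run at 25 °C in high-feedback mode. Buffer: 25 mM Tris-HCl pH 7.5, 150 mM NaCl, 10 mM L-arginine, 3 mM EDTA, 0.5 mM TCEP. Cell held 12 µM purified dimeric wild-type avi-tagged MITF(180-296), dialysed twice at 4 °C, with 2% DMSO. Syringe held 182–220 µM test compound diluted from DMSO. Duplicates were fitted with automatic baseline/integration; reported as mean ± SD.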

[7] = target: MYC/MAX (Homo sapiens, UniProt P01106+P61244); test: NMR chemical shift perturbation; type: binding
Chain of MYC/MAX (P01106 368-449): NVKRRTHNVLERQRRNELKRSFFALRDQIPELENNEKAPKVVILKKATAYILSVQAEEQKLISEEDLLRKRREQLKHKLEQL
Chain of MYC/MAX (P61244 22-102): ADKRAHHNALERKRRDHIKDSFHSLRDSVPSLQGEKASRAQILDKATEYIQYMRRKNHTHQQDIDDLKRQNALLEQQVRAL

[8] = target: T3, MITF(180-296); test: Nano differential scanning fluorimetry; type: binding; settings: nanoDSF, compound at 50 μM
Method in brief: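 Wild-type MITF(180-296) was spun 16,000 × g, 10 min, 4 °C, then used at 0.3 mg mL-1 final in 50 mM HEPES pH 8, 300 mM NaCl, 5% glycerol, 1 mM TCEP. Test compound 50 μM final, 3% DMSO; DMSO for apo. Shaken 30 min at RT and re-spun. Heated 20–95 °C at 0.5 °C min-1; 280 nm excitation, 330/350 nm emission. Duplicates.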

[9] = tested on: MITF(180-296) Q261A; test: ITC with MITF variant Q261A; type: binding, human; settings: 25 °C
[10] = tested on: MITF(180-296) A264C; test: ITC with MITF variant A264C; type: binding, human; settings: 25 °C
[11] = tested on: MITF(180-296) R263A; test: ITC with MITF variant R263A; type: binding, human; settings: 25 °C
[12] = KD (MITF NMR KD), protein-observed NMR titration
[13] = SPR KD,eq, equilibrium affinity

SMILES: NS(=O)(=O)c1ccc(NC2=CC(=O)c3ccccc3C2=O)cc1 [ML329]
- effect on MITF-dependent target genes [1]: induce downregulation of a subset of MITF-dependent target genes
- effect on survival of melanoma cell lines [2]: negatively impact survival of melanoma cell lines

SMILES: O=C(O)c1cc2cc(F)ccc2n1-c1ccc(F)cc1 [compound 1]
- Kd ([3]; KD, protein-observed NMR titrations): 1000 µM

SMILES: O=C(O)c1[nH]c2ccc(Cl)cc2c1-c1ccccc1 [compound 3]
- Kd [3, 12]: 327 µM
- ligand efficiency ([4]; from NMR affinities): 0.25

SMILES: O=C(O)c1[nH]c2ccc(Cl)cc2c1-c1ccc(F)cc1 [compound 5]
- Kd [3, 12]: 104 µM

SMILES: O=C(O)c1cc2ccc(C#CC3(O)CCCCC3)cc2n1-c1ccccc1 [compound 6]
- Kd [5, 13]: 8 µM
- ITC KD [6]: low-μM range
- Kd [7]: > 200 µM
- Ki [4]: 2.6 µM
- improved binding affinity compared to compound 3 ([4]; Ki of 6 versus KD of 3): > 100 fold

SMILES: Cc1cc(C#CC2(O)CCCCC2)cc2c1cc(C(=O)O)n2-c1ccccc1 [compound 7]
- Kd [5, 13]: 4 µM
- ITC KD [6]: low-μM range
- Kd [7]: > 200 µM

SMILES: O=C(O)c1cc2ccc(C#CC3(O)CCCCC3)cc2n1-c1cccc(Cl)c1 [compound 8]
- thermal stabilization of MITF [8]: 3.4 °C
- Kd [5, 13]: 1.9 µM
- Kd ([5]; kinetic affinity constant (KD,kin), SPR, from kon and koff): 1.8 µM
- binding to MITF variant by ITC [9]: significant disruption of binding interactions
- binding to MITF variant by ITC [10]: significant disruption of binding interactions
- Kd ([6]; ITC KD): 0.47 ± 0.17 µM
- -TΔS ([6]; ITC): 2.96 ± 2.08 kcal/mol
- ΔG ([6]; ITC): -8.63 ± 0.21 kcal/mol
- ΔH ([6]; ITC): -11.8 ± 1.55 kcal/mol
- binding to MITF variant by ITC [11]: significant disruption of binding interactions
